In the library only some 2.2% were active in any assay of this set; here they are far more common.
VIM-2 inhibitor – VIM-2 metallo-beta-lactamase inhibitors, primary screen, biochemical, epi-absorbance readout, Pseudomonas aeruginosa enzyme. purified VIM-2, nitrocefin hydrolysis, epi-absorbance fluorescence. inhibition, % at 5.6 µM. hit rate 0.89% among 290,000;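 active = inhibition above the mean of all tested compounds plus 3 SD, cutoff set per screening run, cut at about 7.5% in these data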;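 also: red hydrolysis product quenches plate fluorescence so inhibitors raise well fluorescence; 0% = enzyme with DMSO and 100% = DMSO without enzyme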
PvdQ inh – P. aeruginosa PvdQ acylase inhibitors, primary screen, biochemical, fluorescence, plate reader and imaging, single point; PvdQ acylase [Pseudomonas aeruginosa LESB58]; purified PvdQ acylase; inhibition, % at 10 µM; hit rate 0.063% among 340,000; AID 488965, 2010; in the data active = inhibition above about 30%, passing the limit was not always enough;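 also: 0% = vehicle neutral wells and 100% = reference inhibitor wells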
CR mimetic SO – reduction of superoxide in aged yeast, primary screen, HTS; S. cerevisiae aged cells, superoxide DHE fluorescence; active compounds read low; superoxide response (% of plate mean), % at 10 µM; hit rate 0.18% among 330,000;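 active = superoxide response under a set limit, about three screen SD below normal, cut at about 65% in these data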;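 also: yeast aged for seven days with compound at 30 °C before DHE staining; 100% = average MFI of all compound-treated wells on the plate with controls excluded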
PHOSPHO1 block – PubChem AID 1565 | Phosphoethanolamine/phosphocholine phosphatase (Homo sapiens), Q8TCT1 | recombinant PHOSPHO1, absorbance phosphatase assay | inhibition, % at 13.3 µM | hit rate 1.1% among 290,000; in the data active = inhibition above about 60%
Target sequence (Q8TCT1 whole entry, looked up): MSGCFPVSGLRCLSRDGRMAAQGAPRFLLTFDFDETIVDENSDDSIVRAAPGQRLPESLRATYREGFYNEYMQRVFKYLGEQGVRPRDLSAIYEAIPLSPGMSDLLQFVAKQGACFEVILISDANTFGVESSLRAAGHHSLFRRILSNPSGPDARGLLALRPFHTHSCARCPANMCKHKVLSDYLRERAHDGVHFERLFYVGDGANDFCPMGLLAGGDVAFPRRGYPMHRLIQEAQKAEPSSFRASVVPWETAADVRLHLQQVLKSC
IMP-1 inh – IMP-1 metallo-beta-lactamase inhibitors, primary screen, biochemical, epi-absorbance readout, Pseudomonas aeruginosa enzyme. purified IMP-1, nitrocefin hydrolysis, epi-absorbance fluorescence. inhibition, % at 5.6 µM. hit rate 0.45% among 290,000. AID 1556, 2009;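 active = inhibition above the mean plus 3 SD of all compounds in the same screening run, cut at about 4.5% in these data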;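 also: 0% = IMP-1 with DMSO and 100% = DMSO wells lacking enzyme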
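Material – recombinant IMP-1 enzyme, purified · Amount – IMP-1 0.2 nM before substrate addition · Medium – HEPES buffer pH 7.1 with ZnSO4 and Brij 35 · Timing – 25 °C, 15 min preincubation, 25 min reaction · Measured by – plate fluorescence quenching by hydrolysis product, ex 480/em 530 nm · Read-out – percent enzyme inhibition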
Superoxide pick – superoxide lowering in aged yeast cells, confirmation, cherry picked compounds; hit rate 1% among 850; shares compounds with CR mimetic SO; S. cerevisiae aging, superoxide DHE fluorescence; active compounds read low; superoxide response (% of plate), % at 10 µM; AID 434994, 2010;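 active = superoxide signal below 65% of the plate average of sample wells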;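 also: cells aged with compound for 7 days at 30 degrees C before staining; 100% equals mean DHE fluorescence of all compound wells on the plate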
DHE counter – DHE quenching or ROS scavenging interference in aged yeast, artefact control for yeast caloric restriction mimetic project, S. cerevisiae BY4741, flow cytometry; shares compounds with CR mimetic SO; DHE fluorescence; active compounds read low; fluorescence response, % at 10 µM; 850 tested, under 10 active; AID 435000, 2010;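 active = fluorescence response below 15%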;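 also: percent of the mean fluorescence averaged over all compound wells on the plate; lower means stronger quenching of DHE signal or ROS scavenging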
Active calls of the source: *; x = no result shown.

SMILES	VIM-2 inhibitor	PvdQ inh	CR mimetic SO	PHOSPHO1 block	IMP-1 inh	Superoxide pick	DHE counter
Cc1ccc(NC(=O)CCC(=O)NNC(=O)Nc2cccc(Cl)c2)c(C)c1	-4	-14	101	43	-6	x	x
N#Cc1ccc(NC(=O)CN2CCN(c3ccccn3)CC2)cc1	-1	-14	98	-20	-3	97	102
Nc1c(NCc2ccccc2)c(=O)c1=O	-2	-12	63*	8	-1	96	91
Cc1cc(C)n2nc(-c3ccc(Br)cc3)cc2n1	0	-16	99	-3	-1	85	88
Cc1cccc2c(N=O)c(O)[nH]c12	-2	-43	108	45	-3	x	x
CCN(CC)c1ccc2nc3ccccc3[n+](CC)c2c1	11*	-13	65*	-100	-9	82	108
CCCCn1c(SCC(=O)OCC)nc2c1c(=O)[nH]c(=O)n2C	-4	-17	76	-1	-4	x	x
CCCCNS(=O)(=O)c1ccc2nc(-c3cccs3)cc(C(=O)NCC(OC)OC)c2c1	-2	x	109	0	-2	x	x
CCNC(=O)N(C)C[C@H]1N[C@@](CC)(C(=O)OC)[C@H]2C(=O)N(C)C(=O)[C@@H]12	x	-16	109	x	x	x	x
COc1ccccc1Oc1ccc2c(c1)C(=O)N(CC(=O)O)C2=O	1	-1	40*	20	0	102	91
COc1ccc(NC(=O)CN(C)C(=O)c2cccc(S(=O)(=O)N3CCN(c4ccc(F)cc4)CC3)c2)cc1	x	1	x	x	x	x	x
O=C(NC(=O)N1CCCC1)c1csnn1	-3	-3	64*	37	-1	99	91
Cc1nn(CCC(=O)NNC(=S)Nc2cccc(Cl)c2)c(C)c1[N+](=O)[O-]	7	-16	115	-3	-5	x	x
CCN(CC)S(=O)(=O)c1ccc(N2CCCC2)c(NC(=O)Cc2c(F)cccc2Cl)c1	-1	15	100	25	-5	102	93
CCN(CC)c1ccc(S(=O)(=O)N2CCOCC2)cc1NC(=O)COC(=O)C1=COCCO1	x	-12	x	x	x	x	x
O=C(CN1CCN(CC(=O)Nc2ccccc2C(F)(F)F)CC1)Nc1ccccc1F	-1	-11	102	39	1	x	x
Cc1ccc(C(=O)O)cc1S(=O)(=O)N1CCCC1	-4	-10	108	0	-2	104	107
CCOc1cc(C)c(S(=O)(=O)Nc2ccc3cn[nH]c3c2)cc1C	0	-13	92	42	0	x	x
CCC(=O)N1CCc2cc(S(=O)(=O)NCCC(=O)N3CCN(c4cccc(C)c4)C(C)C3)ccc21 (configuration not stated)	0	-18	63*	48	-1	105	109
O=C(COc1ccccc1)NCC(c1ccco1)N1CCCCC1 (configuration not stated)	x	10	120	x	x	x	x
COc1ccccc1C1=NN(C(=O)c2ccccc2)C(c2ccc(Br)cc2)C1 (configuration not stated)	4	-10	60*	25	1	101	98
COc1ccccc1N1CCN(C(=O)COc2ccc(S(=O)(=O)NC(C)(C)C)cc2)CC1	-4	x	100	54	-3	x	x
CCCn1c2ccccc2c2nnc(SCCN3CCOCC3)nc21	6	-7	98	x	-3	x	x
Cc1ccc(S(=O)(=O)N2CCOCCOCCOCCOCCOCC2)cc1	-2	-12	102	-8	-2	x	x
CCC(C)(C)c1ccc(OCCCC[n+]2ccccc2)c(C(C)(C)CC)c1	-3	-8	81	-28	-3	94	93
SMILES	VIM-2 inhibitor	PvdQ inh	CR mimetic SO	PHOSPHO1 block	IMP-1 inh	Superoxide pick	DHE counter
CS(=O)(=O)Nc1ccccc1C(=O)N1CCN(c2ccccc2)CC1	0	x	84	30	-3	111	110
CCCC(=O)Nc1ccc2c(c1)c1ccccc1n2CC	-1	21	80	-10	-3	113	117
O=C(CN1CCN(CC(=O)Nc2ccccc2Cl)CC1)Nc1ccc(F)c(F)c1	1	-14	44*	26	-2	95	94
CN(c1ccccc1)S(=O)(=O)c1ccccc1Br	x	10	85	x	x	87	89
N#Cc1c(F)cccc1NCc1cccnc1	1	4	56*	48	-1	97	94
CCCCCCn1c(SCCN2CCOCC2)nc2c1c(=O)[nH]c(=O)n2C	-4	-17	95	-15	-3	x	x
Cc1cc(N)ccc1NC(=O)CN1CCCC1	1	-4	64*	42	-2	91	92
FC(F)(F)c1ccccc1/C=N/n1c(COc2ccccc2)n[nH]c1=S	-1	-10	107	-98	-3	x	x
COC(=O)c1cccc(NC2CC(=O)N(c3ccc(OC)c(OC)c3)C2=O)c1 (configuration not stated)	-3	5	62*	27	-3	97	93
Cc1ccc(N(CCC#N)C(=O)COC(=O)c2ccccn2)cc1	-1	8	99	23	0	x	x
COc1ccc(OC)c(C(=O)CC2OC(=O)c3ccccc32)c1 (configuration not stated)	-1	-18	109	-11	-4	x	x
O=C(O)c1c(N2CCCCC2)ccc([N+](=O)[O-])c1N1CCCCC1	-3	-23	53*	29	-2	102	109
Cc1ccccc1CCN(C(=O)c1csnn1)C(C(=O)NC1CCCC1)c1ccncc1 (configuration not stated)	1	8	107	3	-1	x	x
Cc1ccc(NC(=O)c2c([N+](=O)[O-])c(C(C)(C)C)nn2C)cc1	-6	-6	103	19	-2	x	x
COc1ccc(CNC(=O)C2CCN(S(=O)(=O)N3CCC4(CC3)OCCO4)CC2)c(OC)c1	-3	-9	63*	-10	-2	112	132
COc1cc(SC)ccc1C(=O)N1CCN(c2ccccc2F)CC1	-5	2	121	32	-3	120	119
CSc1ccccc1NC(=O)CN1CCN(c2ccccn2)CC1	-5	-11	97	20	-4	99	101
CCCc1cc(C(=O)Nc2cccc([N+](=O)[O-])c2)cs1	2	13	65*	34	1	95	98
COc1ccc2c(C)cc(SCC(=O)c3ccc4c(c3)OCO4)nc2c1	-1	-1	64*	44	-1	94	95
O=C(NC(=S)NNC(=O)c1ccccc1O)c1ccco1	-2	-4	57*	16	-4	93	111
CCn1c(SCC(=O)NC2CCCC2)nnc1-c1cccnc1	3	1	105	-9	-2	x	x
CCOc1ccccc1C(=O)N1c2ccccc2Sc2ccccc21	-1	-4	57*	-23	-3	86	94

Compound activity from PubChem BioAssay.
